Test results reported in ChEMBL document CHEMBL1649199 (Antimicrob Agents Chemother, 2009).

Experiments:
Plasmodium falciparum [1] = experiment: Antimicrobial activity against Plasmodium falciparum IMT 16332 harboring Pfcrt, Pfmdr1, Pfmrp, and Pfnhe-1 polymorphisms assessed as growth inhibition after 48 hrs by scintillation counting; type: functional, organism-based; details: IMT 16332, 48 h
Method in brief: (§1)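 Sorbitol-synchronized (twice) culture-adapted strains were grown in type A+ human blood in RPMI 1640 with 10% human serum, 25 mM HEPES and 25 mM NaHCO3, at 37°C under 10% O2/5% CO2/85% N2. Rings (>95%) at 0.5% parasitemia and 1.5% hematocrit were exposed to drug, methanol then water, final 0.125–400 nM or 5.3–3,387 nM, with 1 μCi [3H]hypoxanthine for 48 h. IC50 from nonlinear regression versus drug-free controls.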

Plasmodium falciparum [2] = experiment: Antimicrobial activity against Plasmodium falciparum IMT 16116 harboring Pfcrt, Pfmdr1, Pfmrp, and Pfnhe-1 polymorphisms assessed as growth inhibition after 48 hrs by scintillation counting; type: functional, organism-based; details: IMT 16116, 48 h; method in brief: as §1
Plasmodium falciparum [3] = experiment: Antimicrobial activity against Plasmodium falciparum FCM29 harboring Pfcrt, Pfmdr1, Pfmrp, and Pfnhe-1 polymorphisms assessed as growth inhibition after 48 hrs by scintillation counting; type: functional, organism-based; details: FCM29, 48 h
Method in brief: (§2)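 Culture-adapted strains in RPMI 1640 with 10% human serum, 25 mM HEPES, 25 mM NaHCO3, type A+ blood, 10% O2/5% CO2/85% N2, 37°C; sorbitol-synchronized twice. Rings >95%, 0.5% parasitemia, 1.5% hematocrit; drug (methanol then water) final 0.125–400 nM or 5.3–3,387 nM. [3H]hypoxanthine 1 μCi/well at time zero, 48 h; freeze-thaw, harvest, scintillation; IC50 versus drug-free control by nonlinear regression of log dose-response.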

Plasmodium falciparum [4] = experiment: Antimicrobial activity against Plasmodium falciparum IMT K4 harboring Pfcrt, Pfmdr1, Pfmrp, and Pfnhe-1 polymorphisms assessed as growth inhibition after 48 hrs by scintillation counting; type: functional, organism-based; details: IMT K4, 48 h; method in brief: as §1
Plasmodium falciparum [5] = experiment: Antimicrobial activity against Plasmodium falciparum D6 harboring Pfcrt, Pfmdr1, Pfmrp, and Pfnhe-1 polymorphisms assessed as growth inhibition after 48 hrs by scintillation counting; type: functional, organism-based; details: D6, 48 h; method in brief: as §1
Plasmodium falciparum [6] = experiment: Antimicrobial activity against Plasmodium falciparum IMT 10354 harboring Pfcrt, Pfmdr1, Pfmrp, and Pfnhe-1 polymorphisms assessed as growth inhibition after 48 hrs by scintillation counting; type: functional, organism-based; details: IMT 10354, 48 h; method in brief: as §1
Plasmodium falciparum [7] = experiment: Antimicrobial activity against Plasmodium falciparum IMT 31 harboring Pfcrt, Pfmdr1, Pfmrp, and Pfnhe-1 polymorphisms assessed as growth inhibition after 48 hrs by scintillation counting; type: functional, organism-based; details: IMT 31, 48 h; method in brief: as §1
Plasmodium falciparum [8] = experiment: Antimicrobial activity against Plasmodium falciparum IMT 9996 harboring Pfcrt, Pfmdr1, Pfmrp, and Pfnhe-1 polymorphisms assessed as growth inhibition after 48 hrs by scintillation counting; type: functional, organism-based; details: IMT 9996, 48 h; method in brief: as §1
Plasmodium falciparum [9] = experiment: Antimicrobial activity against Plasmodium falciparum IMT K2 harboring Pfcrt, Pfmdr1, Pfmrp, and Pfnhe-1 polymorphisms assessed as growth inhibition after 48 hrs by scintillation counting; type: functional, organism-based; details: IMT K2, 48 h; method in brief: as §2
Plasmodium falciparum [10] = experiment: Antimicrobial activity against Plasmodium falciparum IMT Vol harboring Pfcrt, Pfmdr1, Pfmrp, and Pfnhe-1 polymorphisms assessed as growth inhibition after 48 hrs by scintillation counting; type: functional, organism-based; method in brief: as §1
Plasmodium falciparum [11] = experiment: Antimicrobial activity against Plasmodium falciparum PA harboring Pfcrt, Pfmdr1, Pfmrp, and Pfnhe-1 polymorphisms assessed as growth inhibition after 48 hrs by scintillation counting; type: functional, organism-based; method in brief: as §2
Plasmodium falciparum [12] = experiment: Antimicrobial activity against Plasmodium falciparum IMT L1 harboring Pfcrt, Pfmdr1, Pfmrp, and Pfnhe-1 polymorphisms assessed as growth inhibition after 48 hrs by scintillation counting; type: functional, organism-based; details: IMT L1, 48 h; method in brief: as §2
Plasmodium falciparum [13] = experiment: Antimicrobial activity against Plasmodium falciparum IMT 9881 harboring Pfcrt, Pfmdr1, Pfmrp, and Pfnhe-1 polymorphisms assessed as growth inhibition after 48 hrs by scintillation counting; type: functional, organism-based; details: IMT 9881, 48 h; method in brief: as §1
Plasmodium falciparum [14] = experiment: Antimicrobial activity against Plasmodium falciparum IMT K14 harboring Pfcrt, Pfmdr1, Pfmrp, and Pfnhe-1 polymorphisms assessed as growth inhibition after 48 hrs by scintillation counting; type: functional, organism-based; details: IMT K14, 48 h; method in brief: as §1
Plasmodium falciparum [15] = experiment: Antimicrobial activity against Plasmodium falciparum IMT Bres harboring Pfcrt, Pfmdr1, Pfmrp, and Pfnhe-1 polymorphisms assessed as growth inhibition after 48 hrs by scintillation counting; type: functional, organism-based; method in brief: as §1
Plasmodium falciparum [16] = experiment: Antimicrobial activity against Plasmodium falciparum IMT A4 harboring Pfcrt, Pfmdr1, Pfmrp, and Pfnhe-1 polymorphisms assessed as growth inhibition after 48 hrs by scintillation counting; type: functional, organism-based; details: IMT A4, 48 h; method in brief: as §2
Plasmodium falciparum [17] = experiment: Antimicrobial activity against Plasmodium falciparum ms4760-7 assessed as growth inhibition after 48 hrs by scintillation counting; details: ms4760-7, 48 h
Plasmodium falciparum [18] = experiment: Antimicrobial activity against Plasmodium falciparum 3D7 harboring Pfcrt, Pfmdr1, Pfmrp, and Pfnhe-1 polymorphisms assessed as growth inhibition after 48 hrs by scintillation counting; type: functional, organism-based; details: 3D7, 48 h; method in brief: as §1
Plasmodium falciparum [19] = experiment: Antimicrobial activity against Plasmodium falciparum IMT 6311 harboring Pfcrt, Pfmdr1, Pfmrp, and Pfnhe-1 polymorphisms assessed as growth inhibition after 48 hrs by scintillation counting; type: functional, organism-based; details: IMT 6311, 48 h; method in brief: as §1
Plasmodium falciparum [20] = experiment: Antimicrobial activity against Plasmodium falciparum W2 harboring Pfcrt, Pfmdr1, Pfmrp, and Pfnhe-1 polymorphisms assessed as growth inhibition after 48 hrs by scintillation counting; type: functional, organism-based; details: W2, 48 h; method in brief: as §1
Plasmodium falciparum [21] = experiment: Antimicrobial activity against Plasmodium falciparum ms4760-6 assessed as growth inhibition after 48 hrs by scintillation counting; details: ms4760-6, 48 h
Plasmodium falciparum [22] = experiment: Antimicrobial activity against Plasmodium falciparum FCR3 harboring Pfcrt, Pfmdr1, Pfmrp, and Pfnhe-1 polymorphisms assessed as growth inhibition after 48 hrs by scintillation counting; type: functional, organism-based; details: FCR3, 48 h; method in brief: as §1
Plasmodium falciparum [23] = experiment: Antimicrobial activity against Plasmodium falciparum IMT 10500 harboring Pfcrt, Pfmdr1, Pfmrp, and Pfnhe-1 polymorphisms assessed as growth inhibition after 48 hrs by scintillation counting; type: functional, organism-based; details: IMT 10500, 48 h; method in brief: as §1
Plasmodium falciparum [24] = experiment: Antimicrobial activity against Plasmodium falciparum IMT 10336 harboring Pfcrt, Pfmdr1, Pfmrp, and Pfnhe-1 polymorphisms assessed as growth inhibition after 48 hrs by scintillation counting; type: functional, organism-based; details: IMT 10336, 48 h; method in brief: as §1
Plasmodium falciparum [25] = experiment: Antimicrobial activity against Plasmodium falciparum IMT 8425 harboring Pfcrt, Pfmdr1, Pfmrp, and Pfnhe-1 polymorphisms assessed as growth inhibition after 48 hrs by scintillation counting; type: functional, organism-based; details: IMT 8425, 48 h; method in brief: as §1

In the case of `C=C[C@H]1CN2CC[C@H]1C[C@H]2[C@H](O)c1ccnc2ccc(OC)cc12` [QUININE], the IC50 (Plasmodium falciparum [1]) is reported as 0.083 µM, the IC50 (Plasmodium falciparum [2]) is reported as 0.204 µM and the IC50 (Plasmodium falciparum [3]) is reported as 0.58 µM. For the same compound, the IC50 (Plasmodium falciparum [4]) was 1.03 µM, the IC50 (Plasmodium falciparum [5]) was 0.062 µM and the IC50 (Plasmodium falciparum [6]) was 0.058 µM. For the same compound, the IC50 (Plasmodium falciparum [7]) was 0.371 µM, the IC50 (Plasmodium falciparum [8]) was 1.04 µM and the IC50 (Plasmodium falciparum [9]) was 0.599 µM. The IC50 (Plasmodium falciparum [10]) was 0.421 µM, the IC50 (Plasmodium falciparum [11]) was 0.625 µM and the IC50 (Plasmodium falciparum [12]) was 0.575 µM. It also gave an IC50 (Plasmodium falciparum [13]) of 0.057 µM, an IC50 (Plasmodium falciparum [14]) of 1.31 µM and an IC50 (Plasmodium falciparum [15]) of 0.5 µM. For the same compound, the IC50 (Plasmodium falciparum [16]) was 0.605 µM, the IC50 (Plasmodium falciparum [17]) was 0.764 µM and the IC50 (Plasmodium falciparum [18]) was 0.128 µM. For the same compound, the IC50 (Plasmodium falciparum [19]) was 0.453 µM, the IC50 (Plasmodium falciparum [20]) was 0.686 µM and the IC50 (Plasmodium falciparum [21]) was 0.582 µM. The IC50 (Plasmodium falciparum [22]) was 0.334 µM, the IC50 (Plasmodium falciparum [23]) was 0.21 µM and the IC50 (Plasmodium falciparum [24]) was 0.271 µM. For the same compound, the IC50 (Plasmodium falciparum [25]) was 0.148 µM.
